“And” between values parts separate entries of the source, which are not always exact repeats. Identical values can stand only once.
How the values were obtained:
HEK-293T = assay: Multiplex assay against HEK293T; type: toxicity, cell-based; conditions: human
How it was run: (§1)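 Four dyes were applied at seeding to live cells: Hoechst33342, BioTracker Green Microtubule Cytoskeleton Dye, MitoTracker Red and Annexin V Alexa Fluor 680. Imaging after compound addition used a CQ1 microscope at 37°C and 5% CO2. CellPathfinder machine-learning gating then sorted cells into Hoechst high-intensity objects or normal cells, normal cells into healthy, pyknosed or fragmented nuclei, and pyknosed cells into mitotic or apoptotic, with tubulin, mitochondrial-mass and membrane-permeability phenotypes given as per cents of healthy-nucleus cells.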

U2OS = assay: Multiplex assay against U2OS; type: toxicity, cell-based; conditions: human; how it was run: as §1
[1] = 12 h, 1 µM, compound concentration 1 uM
[2] = 12 h, 10 µM, compound concentration 10 uM
[3] = 24 h, 1 µM, compound concentration 1 uM
[4] = 24 h, 10 µM, compound concentration 10 uM
[5] = 48 h, 1 µM, compound concentration 1 uM
[6] = 48 h, 10 µM, compound concentration 10 uM

Cc1cc(C)c(NC(=O)C2CC3CCC2C3)c(C)c1 (stereo not drawn)
Population Apoptotic (%) (HEK-293T; [1]): 10.42% and 11.4% | Population Fragmented Nuclei (%) (HEK-293T; [1]): 4.2% and 7.23% | Population Healthy Nuclei (%) (HEK-293T; [1]): 55.46% and 24.1% | Population Hoechst High Intensity Objects (%) (HEK-293T; [1]): 0.83% and 0% | Population Membrane Permeable-Phenotype (%) (HEK-293T; [1]): 0.51% and 2.5% | Population Mitochondria Different-Phenotype (%) (HEK-293T; [1]): 38.89% and 22.5% | Population Mitotic Cells (%) (HEK-293T; [1]): 89.58% and 88.6% | Population Normal (%) (HEK-293T; [1]): 99.17% and 100% | Population Pyknosed Nuclei (%) (HEK-293T; [1]): 40.34% and 68.67% | Total Cell Count (HEK-293T; [1]): 360 and 166 | Population Apoptotic (%) (HEK-293T; [2]): 15.2% | Population Fragmented Nuclei (%) (HEK-293T; [2]): 3.72% and 4.14% | Population Healthy Nuclei (%) (HEK-293T; [2]): 44.63% and 21.89% | Population Hoechst High Intensity Objects (%) (HEK-293T; [2]): 0.82% and 0% | Population Membrane Permeable-Phenotype (%) (HEK-293T; [2]): 0.93% and 2.7% | Population Mitochondria Different-Phenotype (%) (HEK-293T; [2]): 32.41% and 16.22% | Population Mitotic Cells (%) (HEK-293T; [2]): 84.8% | Population Normal (%) (HEK-293T; [2]): 99.18% and 100% | Population Pyknosed Nuclei (%) (HEK-293T; [2]): 51.65% and 73.96% | Total Cell Count (HEK-293T; [2]): 244 and 169 | Population Apoptotic (%) (HEK-293T; [3]): 14.08% and 10% | Population Fragmented Nuclei (%) (HEK-293T; [3]): 1.7% and 6.43% | Population Healthy Nuclei (%) (HEK-293T; [3]): 74.19% and 29.24% | Population Hoechst High Intensity Objects (%) (HEK-293T; [3]): 0% | Population Membrane Permeable-Phenotype (%) (HEK-293T; [3]): 1.6% and 0% | Population Mitotic Cells (%) (HEK-293T; [3]): 85.92% and 90% | Population Normal (%) (HEK-293T; [3]): 100% | Population Pyknosed Nuclei (%) (HEK-293T; [3]): 24.11% and 64.33% | Population Tubulin-Different-Phenotype (%) (HEK-293T; [3]): 17.39% and 0% | Population Apoptotic (%) (HEK-293T; [4]): 17.76% and 15.52% | Population Fragmented Nuclei (%) (HEK-293T; [4]): 1.69% and 2.58% | Population Healthy Nuclei (%) (HEK-293T; [4]): 72.53% and 37.63% | Population Hoechst High Intensity Objects (%) (HEK-293T; [4]): 0% | Population Membrane Permeable-Phenotype (%) (HEK-293T; [4]): 0.33% and 1.37% | Population Mitochondria Different-Phenotype (%) (HEK-293T; [4]): 17.61% and 20.55% | Population Mitotic Cells (%) (HEK-293T; [4]): 82.24% and 84.48% | Population Normal (%) (HEK-293T; [4]): 100% | Population Pyknosed Nuclei (%) (HEK-293T; [4]): 25.78% and 59.79% | Population Tubulin-Different-Phenotype (%) (HEK-293T; [4]): 14.95% and 10.96% | Total Cell Count (HEK-293T; [4]): 415 and 194 | Population Apoptotic (%) (HEK-293T; [5]): 8.16% and 13.89% | Population Fragmented Nuclei (%) (HEK-293T; [5]): 2.91% and 1.03% | Population Healthy Nuclei (%) (HEK-293T; [5]): 86.66% and 62.05% | Population Hoechst High Intensity Objects (%) (HEK-293T; [5]): 0% and 1.52% | Population Membrane Permeable-Phenotype (%) (HEK-293T; [5]): 4.67% and 2.48% | Population Mitochondria Different-Phenotype (%) (HEK-293T; [5]): 12.37% and 24.79% | Population Mitotic Cells (%) (HEK-293T; [5]): 91.84% and 86.11% | Population Normal (%) (HEK-293T; [5]): 100% and 98.48% | Population Apoptotic (%) (HEK-293T; [6]): 9.24% and 23.08% | Population Fragmented Nuclei (%) (HEK-293T; [6]): 2.94% and 2.43% | Population Healthy Nuclei (%) (HEK-293T; [6]): 84.08% and 71.26% | Population Hoechst High Intensity Objects (%) (HEK-293T; [6]): 0% | Population Membrane Permeable-Phenotype (%) (HEK-293T; [6]): 4.15% and 3.98% | Population Mitochondria Different-Phenotype (%) (HEK-293T; [6]): 20.62% and 28.98% | Population Mitotic Cells (%) (HEK-293T; [6]): 90.76% and 76.92% | Population Normal (%) (HEK-293T; [6]): 100% | Population Pyknosed Nuclei (%) (HEK-293T; [6]): 12.98% and 26.32% | Population Apoptotic (%) (U2OS; [1]): 35.29% | Population Fragmented Nuclei (%) (U2OS; [1]): 2.08% and 2.72% | Population Healthy Nuclei (%) (U2OS; [1]): 89.09% and 88.04% | Population Hoechst High Intensity Objects (%) (U2OS; [1]): 0% | Population Membrane Permeable-Phenotype (%) (U2OS; [1]): 1.75% and 1.23% | Population Mitochondria Different-Phenotype (%) (U2OS; [1]): 0.29% and 4.94% | Population Mitotic Cells (%) (U2OS; [1]): 64.71% | Population Normal (%) (U2OS; [1]): 100% | Population Pyknosed Nuclei (%) (U2OS; [1]): 8.83% and 9.24% | Population Tubulin-Different-Phenotype (%) (U2OS; [1]): 2.04% and 0% | Total Cell Count (U2OS; [1]): 385 and 184 | Population Apoptotic (%) (U2OS; [2]): 50% and 36% | Population Fragmented Nuclei (%) (U2OS; [2]): 2.53% and 4.4% | Population Healthy Nuclei (%) (U2OS; [2]): 88.71% and 79.87% | Population Hoechst High Intensity Objects (%) (U2OS; [2]): 0% | Population Membrane Permeable-Phenotype (%) (U2OS; [2]): 1.56% and 2.36% | Population Mitochondria Different-Phenotype (%) (U2OS; [2]): 0.26% and 8.66% | Population Mitotic Cells (%) (U2OS; [2]): 50% and 64% | Population Normal (%) (U2OS; [2]): 100% | Population Pyknosed Nuclei (%) (U2OS; [2]): 8.76% and 15.72% | Population Tubulin-Different-Phenotype (%) (U2OS; [2]): 0.52% and 1.57% | Total Cell Count (U2OS; [2]): 434 and 159 | Population Apoptotic (%) (U2OS; [3]): 42.86% and 36% | Population Fragmented Nuclei (%) (U2OS; [3]): 2.11% and 1.27% | Population Healthy Nuclei (%) (U2OS; [3]): 84.48% and 88.19% | Population Hoechst High Intensity Objects (%) (U2OS; [3]): 0.19% and 0% | Population Membrane Permeable-Phenotype (%) (U2OS; [3]): 1.36% and 1.91% | Population Mitochondria Different-Phenotype (%) (U2OS; [3]): 0.23% and 2.39% | Population Mitotic Cells (%) (U2OS; [3]): 57.14% and 64% | Population Normal (%) (U2OS; [3]): 99.81% and 100% | Population Pyknosed Nuclei (%) (U2OS; [3]): 13.41% and 10.55% | Population Tubulin-Different-Phenotype (%) (U2OS; [3]): 0.91% and 0% | Total Cell Count (U2OS; [3]): 523 and 237 | Population Apoptotic (%) (U2OS; [4]): 34.38% and 46.43% | Population Fragmented Nuclei (%) (U2OS; [4]): 2.9% and 2.49% | Population Healthy Nuclei (%) (U2OS; [4]): 86.2% and 83.58%
